UCH37 inh = blocks the human deubiquitinase UCH37 | Q9Y5K5 | purified proteasome/UCH37, Ub-AMC cleavage fluorescence | inhibition, % (concentration not given with the values) | hit rate 0.33% among 330,000;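 active = mean inhibition over replicate wells above about 20%, limit read from the data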;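 note: 0% = compound-free wells with enzyme and 100% = wells lacking proteasome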
Target sequence (Q9Y5K5 whole entry, looked up): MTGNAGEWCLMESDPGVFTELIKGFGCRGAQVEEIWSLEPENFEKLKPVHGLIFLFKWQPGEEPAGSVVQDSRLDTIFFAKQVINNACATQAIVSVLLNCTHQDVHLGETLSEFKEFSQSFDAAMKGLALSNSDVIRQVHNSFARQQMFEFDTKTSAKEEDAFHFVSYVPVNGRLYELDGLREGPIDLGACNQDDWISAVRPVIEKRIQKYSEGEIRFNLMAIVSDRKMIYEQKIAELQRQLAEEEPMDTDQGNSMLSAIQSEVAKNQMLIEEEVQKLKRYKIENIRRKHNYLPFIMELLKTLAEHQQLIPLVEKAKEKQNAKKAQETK
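Material: human UCH37 enzyme supplied as purified proteasome complex. Measure: % inhibition of Ub-AMC cleavage fluorescence. Medium: pH 7.4 Tris-HCl (50 mM) with ovalbumin, ATP-MgCl2, DTT. Times: 30 min preincubation with enzyme, 25 min cleavage at room temperature. Detection: AMC fluorescence intensity at 355/460 nm.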
MEKK3 PB1 HTS = raises or lowers MEK5 binding to the human MEKK3 PB1 domain; bead-based flow cytometry, Alexa488-MEK5 binding to MEKK3; actives lie on both sides; 0 = blocked by unlabeled MEK5, 100 = vehicle; Q99759; hit rate 1.4% among 290,000; binding response (% of control), % at 10 µM;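 active = binding response more than 3 SD above or below the average of its plate-row segment, actives on both sides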;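 note: Alexa488 bead fluorescence after subtracting the streptavidin-only scavenger bead signal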
Rce1 inhib = inhibitors of yeast Ras-converting enzyme; hit rate 0.27% among 290,000; yeast membranes, quenched prenylated peptide cleavage fluorescence; calls only;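 active = fall in fluorescence gain of 50% or more versus controls, with final raw signal at or below 3038400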;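 note: plate controls were neutral control wells for no effect and wells lacking membranes for full effect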
T cell modulator = modulates CD8 T cell binding to vesicles | 2C CD8+ T cell-vesicle binding, flow cytometry; active compounds read low | AID 2052 | response (vesicle binding), % at 7 µM | hit rate 0.068% among 330,000;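 active = response, share of CD8 T cells binding vesicles, and their 90th percentile fluorescence all below set limits, cut at about 80% in these data, passing the limit was not always enough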;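 note: values below 100% mean blocked vesicle binding to the CD8+ T cells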
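Incubation: binding step 1.5 h, 37 °C, antibody labelling 20 min, ice; system: murine 2C transgenic CD8+ T lymphocytes; technique: cytometric PE anti-B7-1 and Alexa647 anti-CD8 signals after 1% paraformaldehyde fixation; also added: QL9-charged Drosophila Ld/ICAM-1/B7-1 vesicles; control set: naked versus QL9-loaded vesicles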
MEKK2mut PB1 HTS = signal of MEK5 binding to mutant human MEKK2 PB1 domain | hit rate 0.35% among 290,000 | percent response, % at 10 µM | bead flow cytometry, Alexa488-MEK5 binding to MEKK2 mutant; in the data active = percent response above about 24%, passing the limit was not always enough
MEKK2 WT-MEK5 = raises or lowers MEK5 binding to wildtype human MEKK2 PB1 domain; binding response (% of control), % at 10 µM; AID 1531; bead flow cytometry, Alexa488-MEK5 binding to MEKK2 WT; actives lie on both sides; hit rate 1.1% among 290,000; in the data active = binding response below about 67% or above about 130%
MEKK2wt confirm = raises or lowers MEK5 binding to wildtype human MEKK2, retest | shares compounds with MEKK3 PB1 HTS | bead flow cytometry, Alexa488-MEK5 binding to MEKK2 WT; actives lie on both sides | binding response (% of control), % at 10 µM | hit rate 2.4% among 5,900; in the data active = binding response below about 16% or above about 210%; inactive = in between
MEKK2mut-MEK5 = signal of MEK5 binding to mutant human MEKK2, retest. AID 1893. bead flow cytometry, Alexa488-MEK5 binding to MEKK2 mutant. hit rate 2% among 5,900. percent response, % at 10 µM. shares compounds with MEKK3 PB1 HTS; in the data active = percent response mostly above about 71%, no sharp cut-off; inactive = mostly below about 38%;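 note: higher means compound restores mutant binding toward wildtype level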
MEKK3-MEK5 inh = confirmation of inhibitors of MEK5 binding to human MEKK3. shares compounds with MEKK3 PB1 HTS. AID 1894. bead flow cytometry, Alexa488-MEK5 binding to MEKK3; active compounds read low. hit rate 1.8% among 5,900. binding response (% of control), % at 10 µM;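 active = binding response below 72% of control, or above a set upper limit, though filed actives all read lower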;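 note: 100% = DMSO only wells and 0% = binding blocked by excess unlabeled MEK5; lower values mean stronger disruption of MEK5 binding to MEKK3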
* = called active by the depositor; i = inactive; . = not tested or not shown; [ ] = dose if it differs, or a comment. Sampled rows, rich in hits. Any-hit rate of the full collection: about 2.5%.

SMILES | UCH37 inh | MEKK3 PB1 HTS | Rce1 inhib | T cell modulator | MEKK2mut PB1 HTS | MEKK2 WT-MEK5 | MEKK2wt confirm | MEKK2mut-MEK5 | MEKK3-MEK5 inh
CCC(=O)N(C)/C=C1\Sc2ccccc2C1=O | 4.0 | 99.0 | i | 160.2 | 2.0 | 94.0 | . | . | .
Cc1cc(NN=Cc2ccccc2)nc(NCc2ccccc2)n1 | 0.8 | . | . | . | . | . | . | . | .
Cc1cc(-c2csc(N)n2)c(C)n1-c1ccc(Cl)c(Cl)c1 | 2.2 | 153.0* | i | 323.4 | 1.0 | 109.0 | 101.0 | -4.0 | 101.0
O=C(O)c1cccc(-n2cccc2/C=C2/NC(=O)N(c3cccc(Cl)c3)C2=O)c1 | 7.7 | 99.0 | i | 221.3 | -6.0 | 94.0 | . | . | .
Cn1nccc1C=NNC(=O)c1ccc(Cl)cc1 | 7.0 | . | . | . | . | . | . | . | .
O=C(NN=Cc1cccc([N+](=O)[O-])c1)c1cccs1 | 3.1 | . | . | . | . | . | . | . | .
Cc1cc(C)nc(NC(=NCCc2c[nH]c3ccccc23)NC(=O)Nc2ccccc2)n1 | 3.1 | 100.0 | i | 214.6 | 4.0 | 93.0 | . | . | .
COc1cc(C=NNC(=O)c2ccc3nc[nH]c3c2)cc(OC)c1OC | -0.1 | . | . | . | . | . | . | . | .
O=C(Nc1ccc2c(c1)CCC2)c1ccccc1F | 2.7 | 135.0* | i | 538.1 | 0.0 | 103.0 | 104.0 | 4.0 | 104.0
O=C(c1ccc(N2C(=O)C3CC=C(Cl)CC3C2=O)cc1)N1CCOCC1 (stereo not drawn) | 1.3 | 102.0 | i | 165.2 | -5.0 | 95.0 | . | . | .
O=C1NC[C@H](c2ccccc2)N(CCc2cccc(F)c2)C1=O | 0.5 | 79.0*[inhibitor] | i | 180.8 | -10.0 | 94.0 | 100.0 | -6.0 | 99.0
O=C(/C=C/c1cccc([N+](=O)[O-])c1)NCCSCc1ccc(Cl)cc1 | 0.0 | 144.0* | i | 277.0 | 0.0 | 109.0 | 96.0 | -4.0 | 105.0
CCCN(CCC)Cc1c(C(=O)NN=Cc2ccoc2)nnn1-c1nonc1N | 1.9 | . | . | . | . | . | . | . | .
CN(C)c1ccc(C(=O)NN2C(=O)c3ccccc3C2=O)cc1 | 4.6 | 132.0* | i | 420.0 | 1.0 | 120.0 | 104.0 | 1.0 | 103.0
Cc1ccc(/C=C/C(=O)NCCCn2ccnc2)cc1 | 1.7 | 3.0*[inhibitor] | i | 329.4 | -46.0 | 5.0*[inhibitor] | 97.0 | 0.0 | 97.0
Cc1cc(N/N=C/c2cccc(F)c2)nc(NCc2ccccc2)n1 | . | 96.0 | i | 196.5 | 25.0 | 140.0* | 138.0 | 26.0 | 106.0
Cc1[nH]c2ccccc2c1C=NNC(=O)c1cccc([N+](=O)[O-])c1 | 2.6 | . | . | . | . | . | . | . | .
O=C(NCc1ccccn1)c1ccc(C=NO)nc1 | -1.4 | . | . | . | . | . | . | . | .
O=C(c1cc(COc2c(F)cccc2F)on1)N1CCC(c2ccccc2Cl)C1 (stereo not drawn) | 3.9 | 49.0*[inhibitor] | i | 894.4 | -35.0 | 51.0 | 96.0 | -5.0 | 100.0
CN(CCO)C(=O)c1c(NC(=O)c2ccccc2)sc2c1CCCC2 | . | 105.0 | . | 301.5 | 0.0 | 101.0 | . | . | .
O=C(Oc1cccccc1=O)c1ccccc1 | -0.3 | 96.0 | i | 150.2 | -9.0 | 95.0 | . | . | .
NC1=NC[C@H](Cc2ccc(O)cc2)N1CCCCC1CCCCC1 | 3.9 | 112.0 | i | 431.6 | 20.0 | 184.0*[inhibitor] | 127.0 | 40.0 | 106.0
OC(COc1ccc(CNCCc2ccccc2F)cc1)CN1CCCCC1 (stereo not drawn) | -1.4 | 102.0 | i | 670.4 | 58.0* | 168.0* | 140.0 | 15.0 | 109.0
